SMILES strings stand for the structures.

A short description of data set [1]: Chemical stability in phosphate buffer solution at pH 1.10 to 6.84 at 60 degC up to 24 hrs by HPLC analysis. The format is physicochemical. The conditions noted are these: pH 1.1, 24 h. The gist of the method: (§1)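 Phosphate buffers at pH 1.10, 4.02, 6.84, 9.14 and 12.02, held at 37 °C and at 60 °C. Remaining compound quantified by HPLC at 0, 1, 2, 4, 8, 16 and 24 h.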

For the next data set, the system named is Plasma. As to the kind of experiment: Stability in mouse plasma up to 12 hrs by HPLC analysis. The data set is classed as ADME, cell-free. The gist of the method: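 Aqueous compound solution (1.0 mL, 50 stock) added to 5 mL mouse plasma, kept at 37 ± 1 °C. 200 aliquots taken at 0, 1, 2, 4, 8 and 12 h, mixed with 400 acetonitrile for 5 min, centrifuged at 10 000 rpm for 5 min, and supernatant analysed by HPLC.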

Data set [2] in a line: Chemical stability in phosphate buffer solution at pH 1.10 to 12.02 at 37 degC up to 24 hrs by HPLC analysis. The format is physicochemical. As to conditions: pH 1.1, 24 h. The gist of the method: as §1
Data set [3] is described as follows: Aqueous solubility in water after 24 hrs by HPLC analysis. The format is physicochemical. In outline: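 Water (10 mL) added to the solid; sonicated 5 min, then stirred 24 h in a 25 °C water bath. Centrifuged at 10 000 rpm for 10 min, supernatant membrane-filtered and quantified by HPLC.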
Data set [4] concerns Mus musculus. In words: Hepatoprotective activity in Kunming mouse assessed as reduction of CCL4-induced increase of serum AST level at 1 mg/kg, ip administered 0.5 hrs before CCL4 challenge measured after 16 hrs. The format is functional. The conditions noted are these: route intraperitoneal. The gist of the method:
(§2)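 Adult male Kunming mice (20–22 g), fasted the day before, in groups of ten. Compound given ip at 1, 2 or 4 mg/kg, followed 0.5 h later by ip CCl₄ (5 mL/kg as 0.2% peanut oil solution). Controls: saline alone, and CCl₄ alone. Orbital blood taken at 16 h; serum assayed for ALT and AST. Mean ± S.D., compared with the CCl₄ group.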

Data set [5] deals with Mus musculus. In words: Hepatoprotective activity in Kunming mouse assessed as reduction of CCL4-induced increase of serum ALT level at 4 mg/kg, ip administered 0.5 hrs before CCL4 challenge measured after 16 hrs. The format is functional. As to conditions: route intraperitoneal. In outline:
as §2

The subject of data set [6] is Mus musculus. In words: Hepatoprotective activity in Kunming mouse assessed as reduction of CCL4-induced increase of serum ALT level at 2 mg/kg, ip administered 0.5 hrs before CCL4 challenge measured after 16 hrs. The conditions noted are these: route intraperitoneal. The data set is classed as functional. In outline:
as §2

Data set [7] relates to Mus musculus. As to the kind of experiment: Hepatoprotective activity in Kunming mouse assessed as reduction of CCL4-induced increase of serum AST level at 2 mg/kg, ip administered 0.5 hrs before CCL4 challenge measured after 16 hrs. The format is functional. As to conditions: route intraperitoneal. The gist of the method: as §2
For data set [8], the system named is Mus musculus. In words: Hepatoprotective activity in Kunming mouse assessed as reduction of CCL4-induced increase of serum AST level at 4 mg/kg, ip administered 0.5 hrs before CCL4 challenge measured after 16 hrs. The format is functional. The conditions noted are these: route intraperitoneal. In outline:
as §2

In data set [9] the test system is Mus musculus. As to the kind of experiment: Hepatoprotective activity in Kunming mouse assessed as reduction of CCL4-induced increase of serum ALT level at 1 mg/kg, ip administered 0.5 hrs before CCL4 challenge measured after 16 hrs. The format is functional. As to conditions: route intraperitoneal. In outline:
as §2

Data set [10] relates to Mus musculus. In words: In vivo metabolic stability in Kunming mouse assessed as 5-(4-hydroxyphenyl)-3H-1,2-dithiole-3-thione level in plasma at 10 mg/kg, ip measured up to 8 hrs by HPLC analysis. Further details: dose 10 mg/kg, route intraperitoneal. The format is ADME, organism-based. The gist of the method:
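Male Kunming mice, ten groups of four, given 10.00 mg/kg ip. Orbital blood (0.5 mL) taken into heparinized tubes at 0.02–8 h. Plasma precipitated with 2 volumes acetonitrile, sonicated, centrifuged, and analysed by HPLC at 354 nm. Plasma calibration curve spans 0.05–31.11 with six points; QC at three levels.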

Broadly, the solubility is how much of the substance goes into solution per volume. A low value points to a poorly soluble substance. In the case of `CC[N+](CC)(CC)CCOc1ccc(-c2cc(=S)ss2)cc1.[Br-]`, the Stability entry (in data set [1]; in the data set with Plasma; in data set [2]) was “Stable” each time. Further, the solubility at 24 h in data set [3] was 3500 µg/mL.
On to `S=c1cc(-c2ccc(OCC[n+]3ccccc3)cc2)ss1.[Br-]`, for which the Stability entry (in data set [1]; in the data set on Plasma; in data set [2]) was “Stable” in each case. Moreover, the Activity worked out at 559.2 IU/L in the data set on Mus musculus [4]; 685 IU/L in the data set on Mus musculus [5]; 630.1 IU/L in the data set with Mus musculus [6]; 617.8 IU/L with Mus musculus [7]; 784.3 IU/L in the data set on Mus musculus [8]; 426.1 IU/L in the data set on Mus musculus [9]. In addition, the solubility at 24 h in [3] worked out at 2300 µg/mL.
`Cl.S=c1cc(-c2ccc(OCCN3CCOCC3)cc2)ss1`: the Stability result (in [1]; with Plasma; in data set [2]) was “Stable” each time. Further, the Activity with Mus musculus [4] is given as 851.7 IU/L; in the data set on Mus musculus [5] it was 457.7 IU/L; in the data set with Mus musculus [6] it was 468 IU/L; in the data set with Mus musculus [7] it was 552.5 IU/L; with Mus musculus [8], 824.9 IU/L; in the data set with Mus musculus [9] it was 595.4 IU/L. In addition, the solubility at 24 h in data set [3] is > 20000 µg/mL.
Take `Cl.S=c1cc(-c2ccc(OCCN3CCCC3)cc2)ss1`: the Stability result (in data set [1]; in the data set with Plasma; in data set [2]) was “Stable” each time. Moreover, the Activity with Mus musculus [4] amounted to 501.2 IU/L; with Mus musculus [5] it was 561.5 IU/L; with Mus musculus [6], 535.9 IU/L; with Mus musculus [7], 582.9 IU/L; in the data set on Mus musculus [8], 607.8 IU/L; with Mus musculus [9] it was 416.6 IU/L. The solubility at 24 h in data set [3] is > 20000 µg/mL.
Take `Oc1ccc(-c2cc(=S)ss2)cc1`: the Stability result (in [1]; with Plasma; in data set [2]) was “Stable” each time. Further, the solubility at 24 h in data set [3] is < 130 µg/mL.
As for `CN(C)CCOc1ccc(-c2cc(=S)ss2)cc1.Cl`, the Stability result (in the data set with Mus musculus [10]; in [1]; with Plasma; in data set [2]) was “Stable” each time. In addition, the Activity with Mus musculus [4] was 310.9 IU/L; in the data set on Mus musculus [5], 171.6 IU/L; with Mus musculus [6], 109.7 IU/L; with Mus musculus [7], 215.7 IU/L; in the data set on Mus musculus [8] it was 284.1 IU/L; with Mus musculus [9] it was 216.5 IU/L. The solubility at 24 h in data set [3] is > 20000 µg/mL.
`CN(C)c1cc[n+](CCOc2ccc(-c3cc(=S)ss3)cc2)cc1.[Br-]`: the Stability result (in data set [1]; in the data set with Plasma; in data set [2]) was “Stable” throughout. In data set [3], this compound displayed a solubility at 24 h of 2800 µg/mL.
On to `Cl.S=c1cc(-c2ccc(OCCN3CCCCC3)cc2)ss1`, for which the Stability result (in data set [1]; in the data set with Plasma; in data set [2]) was “Stable” throughout. Besides, the Activity in the data set with Mus musculus [4] is recorded as 920.6 IU/L; with Mus musculus [5], 382.9 IU/L; in the data set on Mus musculus [6], 259.6 IU/L; in the data set with Mus musculus [7], 416.8 IU/L; with Mus musculus [8], 423.9 IU/L; with Mus musculus [9], 169.3 IU/L. Moreover, in data set [3], the solubility at 24 h is > 20000 µg/mL.
For the compound `COc1ccc(-c2cc(=S)ss2)cc1` [ANETHOLTRITHION], the Stability result (in [1]; in the data set with Plasma; in [2]) was “Stable” each time. The Activity in the data set on Mus musculus [4] amounted to 269.6 IU/L; in the data set with Mus musculus [5], 177.2 IU/L; in the data set with Mus musculus [6] it was 112.4 IU/L; with Mus musculus [7] it was 265.9 IU/L; in the data set on Mus musculus [8] it was 407.1 IU/L; in the data set with Mus musculus [9], 150.7 IU/L. Further, the solubility at 24 h in data set [3] is < 10 µg/mL.

The values are drawn from ChEMBL document CHEMBL1177860, “Design, synthesis, and pharmacological evaluation of the aqueous prodrugs of desmethyl anethole trithione with hepatoprotective activity” (Eur J Med Chem, 2010).
